Assay results published in ChEMBL document CHEMBL1155040, “Potency and selectivity of trifluoroacetylimino and pyrazinoylimino nicotinic insecticides and their fit at a unique binding site niche” (J Med Chem, 2008).
Values after ≈ are worked out from the molar mass of the structure shown.

Assays:
[1] = (§1) Displacement of [3H]IMI from nAChR in Drosophila brain
Summary of the method: (§2)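 IC50 (nM, ± SD) for displacing [³H]IMI binding to native nAChR from Drosophila brain.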

Musca domestica [2] = assay: Insecticidal activity against houseflies; format: functional
Summary of the method: (§3)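 Adult female houseflies were dosed by intrathoracic injection or topical application, either without or with topical pretreatment with the P450 inhibitor synergist O-propyl O-(2-propynyl)phenylphosphonate (100 µg/g) before the test chemical. Where no LD50 was obtained, percent mortality at the indicated dose is given.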

Musca domestica [3] = assay: Insecticidal activity against intrathoracically dosed houseflies at >10 um/g; format: functional; summary of the method: as §3
[4] = Toxicity in ip dosed Swiss Webster mouse; format: organism-based; details: in vivo
Summary of the method: (§4)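 Male albino Swiss-Webster mice (25-30 g) were dosed intraperitoneally. Results are LD50 in mg/kg, or percent lethality at the indicated dose, which was the maximum allowed by solubility in the vehicle.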

[5] = Displacement of [3H]IMI from peach-potato aphid alpha2/rat beta2 nAChR hybrid recombinant receptor
[6] = target: Neuronal acetylcholine receptor subunit alpha-4 (Gallus gallus, UniProt P09482+P09484); assay: Displacement of [3H]nicotine from chick alpha4beta2 nAChR
Chain of Neuronal acetylcholine receptor subunit alpha-4 (P09482 whole entry, one chain of several): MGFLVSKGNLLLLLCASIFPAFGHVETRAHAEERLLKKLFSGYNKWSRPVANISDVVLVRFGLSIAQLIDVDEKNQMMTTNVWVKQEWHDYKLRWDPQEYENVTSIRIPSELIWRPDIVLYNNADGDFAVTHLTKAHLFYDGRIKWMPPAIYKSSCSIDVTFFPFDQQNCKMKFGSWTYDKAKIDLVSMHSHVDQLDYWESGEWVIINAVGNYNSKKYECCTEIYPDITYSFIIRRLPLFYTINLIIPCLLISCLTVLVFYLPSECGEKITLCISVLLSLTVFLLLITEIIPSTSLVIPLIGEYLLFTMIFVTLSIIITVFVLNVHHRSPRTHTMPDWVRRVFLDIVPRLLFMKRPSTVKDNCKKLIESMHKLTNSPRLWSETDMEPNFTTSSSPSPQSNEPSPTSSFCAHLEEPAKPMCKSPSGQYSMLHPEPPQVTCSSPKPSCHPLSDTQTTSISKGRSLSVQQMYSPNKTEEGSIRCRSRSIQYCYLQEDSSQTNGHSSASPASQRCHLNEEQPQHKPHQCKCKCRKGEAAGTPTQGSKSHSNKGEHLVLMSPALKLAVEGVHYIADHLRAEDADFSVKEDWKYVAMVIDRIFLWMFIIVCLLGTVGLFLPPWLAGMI
Summary of the method: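 Radioligand displacement used [³H]nicotine with chick α4β2 nAChR. Values are IC50 ± SD in nM.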

Mus musculus [7] = assay: Toxicity in Swiss Webster mouse at >24 mg/kg, ip; format: organism-based; details: in vivo; summary of the method: as §4
Culex quinquefasciatus [8] = assay: Mosquito Larvicidal activity against premethrin-susceptible fourth instar Culex quinquefasciatus CQ1 after 24 hrs; format: functional; details: CQ1, 24 h
Summary of the method: (§5)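 Larvicidal test on fourth-instar Culex quinquefasciatus, using the susceptible CQ1 colony and the permethrin-resistant Marin colony, with 24 h exposure.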

Culex quinquefasciatus [9] = assay: Mosquito Larvicidal activity against premethrin-resistant fourth instar Culex quinquefasciatus Marin after 24 hrs; format: functional; summary of the method: as §5
[10] = Lipophilicity, log P of the compound; format: physicochemical; details: octanol/water
Mus musculus [11] = assay: Toxicity in Swiss Webster mouse at >36 mg/kg, ip; format: organism-based; details: in vivo; summary of the method: as §4
Drosophila = assay: as §1; details: concentration not given here; summary of the method: as §2

| Compound | IC50 [1] | LD50 (Musca domestica [2]) | Activity (Musca domestica [3]) | further results |
| --- | --- | --- | --- | --- |
| O=C(/N=c1\sccn1Cc1ccc(Cl)nc1)c1ccncc1 | 10 nM | > 10 mg/kg | 0% | – |
| O=[N+]([O-])/N=C1\NCCN1Cc1ccc(Cl)nc1 [IMIDACLOPRID] | 4.3 nM | > 10 mg/kg | 0% | LD50 [4]: 45 mg/kg; IC50 [5]: 3.6 nM; IC50 [6]: 2600 nM |
| O=C(/N=c1\[nH]ccn1Cc1ccc(Cl)nc1)C(F)(F)F | 7.7 nM | > 10 mg/kg | – | – |
| CCOP(=S)(OCC)Oc1nc(Cl)c(Cl)cc1Cl [CHLORPYRIFOS] | – | 2.1 mg/kg | – | – |
| O=C(/N=c1\sccn1Cc1ccc(Cl)nc1)c1cnccn1 | 1.5 nM | > 10 mg/kg | 0% | LD50 [4]: > 24 mg/kg; Activity (Mus musculus [7]): 0%; IC50 [5]: 720 nM; IC50 [6]: 900 nM |
| O=C(/N=c1\sccn1Cc1ccc(Cl)nc1)c1ccccn1 | 13 nM | > 10 mg/kg | 0% | – |
| CC1(C)C(C=C(Cl)Cl)C1C(=O)OCc1cccc(Oc2ccccc2)c1 (stereo unspecified) [PERMETHRIN] | – | – | – | LC50 (Culex quinquefasciatus [8]): 0.005 µg/mL (≈ 0.0128 µM); LC50 (Culex quinquefasciatus [9]): 0.16 µg/mL (≈ 0.409 µM) |
| N#C/N=C1\SCCN1Cc1ccc(Cl)nc1 [THIACLOPRID] | 2.7 nM | > 10 mg/kg | 19% | LD50 [4]: 28 mg/kg; IC50 [5]: 11 nM; IC50 [6]: 860 nM; logP [10]: 1.26 |
| CCOP(=S)(OCC)Oc1ccc([N+](=O)[O-])cc1 [PARATHION] | – | 1.3 mg/kg | – | – |
| O=C(/N=c1\sccn1Cc1ccc(Cl)nc1)c1ccccc1 | 121 nM | > 10 mg/kg | 0% | – |
| CNC(=O)Oc1ccccc1OC(C)C [PROPOXUR] | – | 23 mg/kg | – | – |
| O=C(/N=c1\sccn1Cc1ccc(Cl)nc1)c1ccc(Cl)nc1 | 41 nM | > 10 mg/kg | 0% | – |
| O=C(/N=c1\sccn1Cc1ccc(Cl)nc1)C(F)(F)F | 3.1 nM | 0.75 mg/kg | – | LD50 [4]: > 36 mg/kg; LC50 (Culex quinquefasciatus [8]): 0.012 µg/mL (≈ 0.0373 µM); LC50 (Culex quinquefasciatus [9]): 0.024 µg/mL (≈ 0.0746 µM); IC50 [5]: 280 nM; IC50 [6]: 500 nM; Activity (Mus musculus [11]): 0% |
| O=C(/N=c1\sccn1Cc1ccc(Cl)nc1)c1cccnc1 | 4.8 nM | > 10 mg/kg | 0% | – |
| Clc1ccc(C(c2ccc(Cl)cc2)C(Cl)(Cl)Cl)cc1 [CHLOROPHENOTHANE] | – | 14 mg/kg | – | – |
| O=C(/N=c1\sccn1Cc1ccc(Cl)nc1)c1ccc(Cl)cc1 | > 30000 nM | > 10 mg/kg | 0% | inhibition (Drosophila): 10% |
| ClC1=C(Cl)[C@]2(Cl)[C@@H]3[C@@H]4C[C@@H]([C@H]5O[C@@H]45)[C@@H]3[C@@]1(Cl)C2(Cl)Cl [DIELDRIN] | – | 0.75 mg/kg | – | – |
